For data set [1], the system named is CD69 expression in anti-IgM stimulated whole blood. Nature of the data set: anti-IgM stimulated human whole blood, FACS for CD69. It counts as cell-based. The note with it: read-out: anti-IgM stimulated whole blood CD69 expression IC50.
In a further data set the test system is 4T1 tumour. Nature of the data set: 4T1 breast cancer model, orthotopic in mammary fat pad, oral PI-3065. It counts as in vivo, female WT BALB/c mice. The note with it: 75 mg/kg daily per os. In short, it runs like this: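 Luciferase-labelled 4T1 cells (10^5) inoculated into the mammary/breast fat pad 12 h after the first oral dose of vehicle or test compound (75 mg/kg daily, 36 days). Tumour growth followed by luciferase imaging and caliper volume. Tumour weight and luciferase activity measured in tumours excised 35 days after inoculation. Metastasis incidence by H&E histology as % of tumour-bearing mice. Body weight change from day 0. Mann-Whitney test.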

In the next data set the test system is 72 protein kinases. Nature of the data set: KinaseProfiler assay. The class given is biochemical. The note with it: at ≤ 10 μM.
For the next data set, the system named is 4T1 cells. The experiment in a line: Proliferation of 4T1 cells in vitro. It counts as cell-based, mouse. The note with it: 4 h treatment, washing, MTS staining after 48 h culture.
The next data set addresses p110α (Homo sapiens, UniProt P42336). The experiment in a line: PI3K isoform inhibition, Ki and IC50. The class given is biochemical.
A further data set has as its target p110γ (Homo sapiens, UniProt P48736). The experiment in a line: PI3K isoform inhibition, Ki and IC50. It counts as biochemical.
Another data set addresses p110β (Homo sapiens, UniProt P42338). The experiment in a line: PI3K isoform inhibition, Ki and IC50. The class given is biochemical.
The next data set concerns the target p110δ (Homo sapiens, UniProt O00329). The experiment in a line: PI3K isoform inhibition, Ki and IC50. The class given is biochemical.
The test system of data set [2] is pancreatic ductal adenocarcinoma (PDAC). Nature of the data set: KPC model of pancreatic ductal adenocarcinoma, treatment of palpable disease. The class given is in vivo, KPC mice. The procedure, abridged: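 KPC mice (endogenous mutant KrasG12D and p53R172H in Pdx1+ pancreatic cells) developed palpable disease before vehicle or test compound (75 mg/kg) began. Read-outs were survival, macrometastases and pathology by H&E, Treg (% of CD4+) and CD44high cells (% of CD8+) in draining lymph nodes, and CD8+ cells (% of CD45+) in normal pancreas versus PDAC lesions. Mann-Whitney test.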

For data set [3], the system named is chronic lymphocytic leukaemia (CLL) and non-Hodgkin's lymphoma. The note with it: cited from earlier work.
Where [4] appears, read: 36 consecutive days, 4T1 tumour-bearing mice.
[5] abbreviates: 75 mg/kg, treatment after palpable disease.

We go through three molecules from publication PMC4501086 (Nature, 2014).

Read-outs that look alike come from different tables or passages of the source. Where only a bound is given, the exact number is not on record here.

The IC50 is the midpoint of a concentration-inhibition curve. In general, Ki refers to a dissociation constant, usually derived from enzyme kinetics or from competition with a known ligand. Read a low Ki as higher affinity.

Chain of p110γ (P48736 whole entry, species assumed, canonical isoform): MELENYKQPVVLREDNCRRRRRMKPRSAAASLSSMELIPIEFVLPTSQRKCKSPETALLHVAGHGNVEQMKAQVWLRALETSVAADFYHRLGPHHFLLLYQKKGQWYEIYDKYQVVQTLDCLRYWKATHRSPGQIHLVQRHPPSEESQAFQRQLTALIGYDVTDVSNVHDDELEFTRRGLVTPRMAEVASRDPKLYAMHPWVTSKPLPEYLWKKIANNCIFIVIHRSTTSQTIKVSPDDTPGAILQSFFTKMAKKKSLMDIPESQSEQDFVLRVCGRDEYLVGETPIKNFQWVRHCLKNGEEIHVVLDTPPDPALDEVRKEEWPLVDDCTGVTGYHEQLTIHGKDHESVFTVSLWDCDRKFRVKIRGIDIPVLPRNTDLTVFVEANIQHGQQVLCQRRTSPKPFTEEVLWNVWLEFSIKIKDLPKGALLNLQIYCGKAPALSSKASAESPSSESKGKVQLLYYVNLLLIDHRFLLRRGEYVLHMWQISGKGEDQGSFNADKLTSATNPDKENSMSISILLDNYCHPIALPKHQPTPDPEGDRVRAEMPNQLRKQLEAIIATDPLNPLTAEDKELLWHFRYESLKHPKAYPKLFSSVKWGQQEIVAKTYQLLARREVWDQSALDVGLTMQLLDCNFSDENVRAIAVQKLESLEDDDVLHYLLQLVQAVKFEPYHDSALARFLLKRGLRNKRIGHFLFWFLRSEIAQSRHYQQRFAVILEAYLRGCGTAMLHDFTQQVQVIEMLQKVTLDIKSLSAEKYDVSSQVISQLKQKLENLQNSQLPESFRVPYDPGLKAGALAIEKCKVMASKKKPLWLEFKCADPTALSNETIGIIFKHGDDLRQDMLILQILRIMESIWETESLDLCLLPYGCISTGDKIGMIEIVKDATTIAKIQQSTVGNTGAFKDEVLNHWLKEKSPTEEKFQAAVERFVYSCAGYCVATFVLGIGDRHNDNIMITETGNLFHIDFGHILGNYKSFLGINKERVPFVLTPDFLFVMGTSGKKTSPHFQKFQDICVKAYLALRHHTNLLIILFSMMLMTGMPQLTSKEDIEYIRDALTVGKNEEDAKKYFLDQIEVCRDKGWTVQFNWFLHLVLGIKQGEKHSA
Chain of p110β (P42338 whole entry, species assumed, canonical isoform): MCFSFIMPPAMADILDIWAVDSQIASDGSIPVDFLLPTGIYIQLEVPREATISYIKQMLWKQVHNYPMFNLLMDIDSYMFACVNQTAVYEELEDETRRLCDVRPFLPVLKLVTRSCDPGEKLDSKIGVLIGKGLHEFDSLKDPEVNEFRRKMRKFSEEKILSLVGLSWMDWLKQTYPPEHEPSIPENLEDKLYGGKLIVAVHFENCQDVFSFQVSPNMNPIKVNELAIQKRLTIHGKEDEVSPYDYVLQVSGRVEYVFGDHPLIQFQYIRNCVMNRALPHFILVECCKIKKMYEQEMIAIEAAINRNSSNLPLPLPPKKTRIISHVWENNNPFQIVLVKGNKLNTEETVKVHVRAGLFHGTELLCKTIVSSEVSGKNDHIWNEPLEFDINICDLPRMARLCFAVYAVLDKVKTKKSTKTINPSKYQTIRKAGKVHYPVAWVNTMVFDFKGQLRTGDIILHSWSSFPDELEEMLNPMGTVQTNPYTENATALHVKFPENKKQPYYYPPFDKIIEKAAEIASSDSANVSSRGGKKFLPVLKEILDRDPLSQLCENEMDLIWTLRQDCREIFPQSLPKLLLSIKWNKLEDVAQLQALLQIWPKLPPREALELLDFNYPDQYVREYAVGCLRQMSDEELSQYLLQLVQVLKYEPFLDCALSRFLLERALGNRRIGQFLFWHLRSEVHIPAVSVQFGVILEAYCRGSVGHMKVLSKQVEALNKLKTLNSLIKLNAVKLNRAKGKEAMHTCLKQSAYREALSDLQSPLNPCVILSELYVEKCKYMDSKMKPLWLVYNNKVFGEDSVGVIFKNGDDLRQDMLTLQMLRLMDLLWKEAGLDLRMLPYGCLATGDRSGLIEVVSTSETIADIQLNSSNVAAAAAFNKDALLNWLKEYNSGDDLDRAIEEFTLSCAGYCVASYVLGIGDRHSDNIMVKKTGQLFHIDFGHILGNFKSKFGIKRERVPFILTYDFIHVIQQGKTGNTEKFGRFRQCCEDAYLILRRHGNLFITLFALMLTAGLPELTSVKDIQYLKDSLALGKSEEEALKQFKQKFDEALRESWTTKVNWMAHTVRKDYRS
Chain of p110β (P27986 whole entry partner, species assumed, canonical isoform): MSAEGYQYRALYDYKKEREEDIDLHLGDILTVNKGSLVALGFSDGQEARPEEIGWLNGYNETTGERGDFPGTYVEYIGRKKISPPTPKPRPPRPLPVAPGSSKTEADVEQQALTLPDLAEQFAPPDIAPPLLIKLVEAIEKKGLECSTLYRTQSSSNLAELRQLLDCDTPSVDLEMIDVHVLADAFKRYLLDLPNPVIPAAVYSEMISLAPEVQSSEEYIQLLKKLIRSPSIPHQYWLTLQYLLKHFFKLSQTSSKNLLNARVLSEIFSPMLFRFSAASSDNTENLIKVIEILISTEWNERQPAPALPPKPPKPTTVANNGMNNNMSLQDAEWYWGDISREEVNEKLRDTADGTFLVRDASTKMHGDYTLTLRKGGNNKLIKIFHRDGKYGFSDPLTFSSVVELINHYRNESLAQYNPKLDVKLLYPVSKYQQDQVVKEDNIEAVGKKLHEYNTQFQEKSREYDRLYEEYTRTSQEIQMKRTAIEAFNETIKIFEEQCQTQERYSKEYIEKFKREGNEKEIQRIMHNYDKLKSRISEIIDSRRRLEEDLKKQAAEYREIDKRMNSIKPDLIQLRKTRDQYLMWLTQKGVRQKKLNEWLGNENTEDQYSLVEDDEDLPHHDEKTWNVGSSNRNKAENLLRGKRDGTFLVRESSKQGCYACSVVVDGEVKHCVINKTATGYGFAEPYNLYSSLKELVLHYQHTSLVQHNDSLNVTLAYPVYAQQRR
Chain of p110α (P42336 whole entry, species assumed, canonical isoform): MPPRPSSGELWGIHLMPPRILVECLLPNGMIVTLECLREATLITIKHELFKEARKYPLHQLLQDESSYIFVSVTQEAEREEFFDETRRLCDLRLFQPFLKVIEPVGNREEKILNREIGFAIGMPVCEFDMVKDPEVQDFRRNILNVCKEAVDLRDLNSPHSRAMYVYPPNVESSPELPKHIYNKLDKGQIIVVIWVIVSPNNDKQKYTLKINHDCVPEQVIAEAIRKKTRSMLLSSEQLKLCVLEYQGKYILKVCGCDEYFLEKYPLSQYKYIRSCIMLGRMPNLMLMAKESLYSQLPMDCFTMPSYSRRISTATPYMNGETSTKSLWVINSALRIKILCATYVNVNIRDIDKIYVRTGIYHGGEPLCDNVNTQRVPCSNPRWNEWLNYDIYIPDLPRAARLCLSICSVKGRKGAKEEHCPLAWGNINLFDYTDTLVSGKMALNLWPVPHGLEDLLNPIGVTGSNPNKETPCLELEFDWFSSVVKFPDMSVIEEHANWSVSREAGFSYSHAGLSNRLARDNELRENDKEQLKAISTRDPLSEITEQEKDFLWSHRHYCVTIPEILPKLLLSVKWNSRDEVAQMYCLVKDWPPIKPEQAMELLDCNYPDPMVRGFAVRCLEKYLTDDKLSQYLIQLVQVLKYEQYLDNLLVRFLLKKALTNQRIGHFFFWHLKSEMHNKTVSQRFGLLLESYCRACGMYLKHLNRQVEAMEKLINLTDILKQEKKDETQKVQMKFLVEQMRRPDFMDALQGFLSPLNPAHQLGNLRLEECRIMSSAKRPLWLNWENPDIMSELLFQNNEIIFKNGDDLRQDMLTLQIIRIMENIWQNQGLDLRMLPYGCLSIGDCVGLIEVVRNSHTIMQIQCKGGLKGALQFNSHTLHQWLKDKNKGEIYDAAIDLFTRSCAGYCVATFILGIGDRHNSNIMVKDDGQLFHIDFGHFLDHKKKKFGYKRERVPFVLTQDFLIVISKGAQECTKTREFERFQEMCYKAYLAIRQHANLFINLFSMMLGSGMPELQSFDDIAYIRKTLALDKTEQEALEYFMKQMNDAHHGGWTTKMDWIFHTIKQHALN
Chain of p110α (P27986 whole entry partner, species assumed, canonical isoform): as the sequence (P27986 whole entry partner, species assumed, canonical isoform) above
Chain of p110δ (O00329 whole entry, species assumed, canonical isoform): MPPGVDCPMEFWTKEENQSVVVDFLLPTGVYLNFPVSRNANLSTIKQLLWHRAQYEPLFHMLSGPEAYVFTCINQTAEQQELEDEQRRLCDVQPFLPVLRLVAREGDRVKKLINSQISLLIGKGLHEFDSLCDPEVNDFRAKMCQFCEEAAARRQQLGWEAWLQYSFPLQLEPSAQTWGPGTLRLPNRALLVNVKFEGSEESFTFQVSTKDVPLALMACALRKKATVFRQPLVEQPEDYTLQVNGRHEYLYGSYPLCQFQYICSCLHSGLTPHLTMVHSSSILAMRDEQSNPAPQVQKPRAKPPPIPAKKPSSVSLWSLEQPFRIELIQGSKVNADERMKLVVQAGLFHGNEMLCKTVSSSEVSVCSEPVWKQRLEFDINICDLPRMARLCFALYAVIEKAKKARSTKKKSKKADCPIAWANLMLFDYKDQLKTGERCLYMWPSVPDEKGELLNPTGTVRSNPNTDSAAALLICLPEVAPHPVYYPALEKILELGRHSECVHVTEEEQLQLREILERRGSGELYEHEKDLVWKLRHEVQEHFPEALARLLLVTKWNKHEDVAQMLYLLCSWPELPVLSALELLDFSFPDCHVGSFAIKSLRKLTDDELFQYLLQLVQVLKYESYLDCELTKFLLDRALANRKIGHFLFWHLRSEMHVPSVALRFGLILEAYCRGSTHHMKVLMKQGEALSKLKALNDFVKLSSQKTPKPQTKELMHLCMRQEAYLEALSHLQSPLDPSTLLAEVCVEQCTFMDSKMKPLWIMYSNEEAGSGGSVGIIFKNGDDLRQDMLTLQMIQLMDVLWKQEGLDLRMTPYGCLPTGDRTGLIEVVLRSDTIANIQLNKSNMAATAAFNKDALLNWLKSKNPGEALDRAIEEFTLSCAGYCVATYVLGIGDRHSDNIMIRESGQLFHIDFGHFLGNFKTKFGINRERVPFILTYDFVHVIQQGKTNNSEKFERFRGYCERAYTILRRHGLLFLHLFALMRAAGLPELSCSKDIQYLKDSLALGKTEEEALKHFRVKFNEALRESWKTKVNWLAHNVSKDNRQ
Chain of p110δ (P27986 whole entry partner, species assumed, canonical isoform): as the sequence (P27986 whole entry partner, species assumed, canonical isoform) above

With `Cc1ccccc1-n1c(Cn2cnc3c(N)ncnc32)nc2cccc(C)c2c1=O` [IC87114], the concentration for half-maximal inhibition (IC50) in data set [1] (human whole blood, anti-IgM, FACS for CD69) was determined as 3500 nM.
Regarding `Fc1ccc2[nH]ccc2c1-c1nc(N2CCOCC2)c2sc(CN3CCN(CC4CC4)CC3)cc2n1` [PI-3065], in the data set with 4T1 tumour (setting [4]), the body weight loss result is given as “did not induce weight loss” and the “tolerability of long-term administration” value is listed as “well-tolerated”. In addition, in the data set with 4T1 tumour (36 days), the 4T1 metastasis entry was “suppressed” and the 4T1 tumour growth entry is “suppressed”. The “activity against 72 protein kinases” value with 72 protein kinases is “No significant activity”. Also, in the data set on 4T1 cells, the “in vitro growth inhibition of 4T1 cells” value is “not growth-inhibited”. On p110α, this molecule displayed a Ki of 110 nM. At p110γ, this molecule displayed an IC50 of over 10000 nM and a Ki of 940 nM. In addition, the half-inhibitory concentration (IC50) in data set [1] (Homo sapiens) was found to be 38 nM. At p110β, this molecule showed an IC50 of 600 nM and a Ki of 130 nM. On p110δ, this molecule had a Ki of 1.5 nM. In addition, in [2] (setting [5]), the “incidence of metastases and other disease-associated pathologies” value was “reduced”; the “survival of KPC mice” value was “prolonged survival”. In addition, the “infiltrating CD8+ T cells in pancreatic lesions” value in [2] (14 days after treatment) is reported as “relatively more”. In data set [2] (after 7 days of treatment), the “levels of CD44high CD8+ lymphocytes in the draining lymph nodes” value was “higher levels” and the “relative abundance of peripheral Treg in lymph nodes” value is “reduced”.
`CC[C@H](Nc1ncnc2[nH]cnc12)c1nc2cccc(F)c2c(=O)n1-c1ccccc1` [Idelalisib]: the IC50 in data set [1] (Homo sapiens) was 60 nM. For the same molecule, in data set [3], the “therapeutic impact in patients” value is “impressive therapeutic impact”.
